{"source": "ChEMBL document CHEMBL3102808", "about": "“Synthesis, in vitro antimalarial activity and cytotoxicity of novel 4-aminoquinolinyl-chalcone amides” (Bioorg Med Chem, 2014)", "key": {"[1]": {"assay": "Cytotoxicity against human WI38 cells after 48 hrs by SRB assay", "format": "cell-based", "conditions": "WI-38, 48 h", "outline": "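WI-38 normal human fetal lung fibroblasts, passages 21–50, seeded at 10 000 cells/well and incubated 24 h. Compounds dissolved in DMSO, diluted in medium to five concentrations, then exposed 48 h. Untreated cells as control, medium-only blank, parthenolide as standard. Cells TCA-fixed and stained with sulforhodamine B (NCI protocol). IC50 by non-linear regression.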"}, "[2]": {"assay": "Selectivity index, ratio of IC50 for human WI38 cells to IC50 for Plasmodium falciparum 3D7", "format": "toxicity, cell-based, WI-38", "conditions": "read-out: Ratio IC50", "outline": "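Selectivity index calculated as IC50 on WI-38 fibroblasts (48 h SRB) divided by IC50 on P. falciparum 3D7 (pLDH assay).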"}, "Plasmodium falciparum [3]": {"system": "Plasmodium falciparum", "assay": "Antimalarial activity against Plasmodium falciparum W2 after 48 hrs by LDH colorimetric assay", "format": "functional, organism-based", "conditions": "W2, 48 h", "outline": "(§1)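 Parasite survival after drug exposure read by pLDH colorimetric enzyme assay; APAD co-factor, formazan absorbance at 620 nm. Samples prepared in parasite culture medium in 96-well plates. Survival per well relative to drug-free control wells. IC50 from fitted sigmoidal dose-response curves.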"}, "Plasmodium falciparum [4]": {"system": "Plasmodium falciparum", "assay": "Resistance index, ratio of IC50 for Plasmodium falciparum W2 to IC50 for Plasmodium falciparum 3D7", "format": "functional", "outline": "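P. falciparum 3D7 and W2 cultures were exposed to test samples prepared in parasite culture medium. Survival was read by a pLDH colorimetric assay using APAD as cofactor, with formazan absorbance at 620 nm and percentage survival set against drug-free wells. IC50 for each strain came from fitted sigmoidal dose-response curves, and the ratio is IC50 W2 / IC50 3D7.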"}, "Plasmodium falciparum [5]": {"system": "Plasmodium falciparum", "assay": "Antimalarial activity against Plasmodium falciparum 3D7 after 48 hrs by LDH colorimetric assay", "format": "functional, organism-based", "conditions": "3D7, 48 h", "outline": "as §1"}, "Plasmodium falciparum [6]": {"system": "Plasmodium falciparum", "assay": "Ratio of chloroquine IC50 to compound IC50 for Plasmodium falciparum W2 after 48 hrs by LDH colorimetric assay", "format": "functional"}}, "data": [{"smiles": "Cc1ccc(C(=O)/C=C/c2ccc(C(=O)N(C)CCCNc3ccnc4cc(Cl)ccc34)cc2)o1", "values": [{"measurement": "IC50", "setting": "[1]", "result": 18600, "unit": "nM"}, {"measurement": "selectivity ratio", "setting": "[2]", "result": 50}, {"measurement": "IC50", "setting": "Plasmodium falciparum [3]", "result": 460, "unit": "nM"}, {"measurement": "Ratio IC50", "setting": "Plasmodium falciparum [4]", "result": 1.2}, {"measurement": "IC50", "setting": "Plasmodium falciparum [5]", "result": 370, "unit": "nM"}]}, {"smiles": "Cc1ccc(C(=O)/C=C/c2ccc(C(=O)NCCCNc3ccnc4cc(Cl)ccc34)cc2)o1", "values": [{"measurement": "IC50", "setting": "[1]", "result": 74500, "unit": "nM"}, {"measurement": "selectivity ratio", "setting": "[2]", "result": 1120}, {"measurement": "IC50", "setting": "Plasmodium falciparum [3]", "result": 230, "unit": "nM"}, {"measurement": "Ratio IC50", "setting": "Plasmodium falciparum [4]", "result": 3.4}, {"measurement": "IC50", "setting": "Plasmodium falciparum [5]", "result": 70, "unit": "nM"}]}, {"smiles": "Cc1ccc(C(=O)/C=C/c2ccc(C(=O)N3CCN(c4ccnc5cc(Cl)ccc45)CC3)cc2)o1", "values": [{"measurement": "IC50", "setting": "[1]", "result": 17300, "unit": "nM"}, {"measurement": "selectivity ratio", "setting": "[2]", "result": 32}, {"measurement": "IC50", "setting": "Plasmodium falciparum [3]", "result": 1260, "unit": "nM"}, {"measurement": "Ratio IC50", "setting": "Plasmodium falciparum [4]", "result": 2.3}, {"measurement": "IC50", "setting": "Plasmodium falciparum [5]", "result": 540, "unit": "nM"}]}, {"smiles": "Cc1ccc(C(=O)/C=C/c2ccc(C(=O)O)cc2)o1", "values": [{"measurement": "IC50", "setting": "[1]", "result": "> 100000", "unit": "nM"}, {"measurement": "IC50", "setting": "Plasmodium falciparum [3]", "result": 14200, "unit": "nM"}, {"measurement": "Ratio IC50", "setting": "Plasmodium falciparum [4]", "result": 0.8}, {"measurement": "IC50", "setting": "Plasmodium falciparum [5]", "result": 18400, "unit": "nM"}]}, {"smiles": "C=C1C(=O)O[C@@H]2C3O[C@]3(C)CC/C=C(\\C)CC[C@@H]12", "note": "(some centres undefined)", "values": [{"measurement": "IC50", "setting": "[1]", "result": 16400, "unit": "nM"}]}, {"smiles": "Cc1ccc(C(=O)/C=C/c2ccc(C(=O)NCCNc3ccnc4cc(Cl)ccc34)cc2)o1", "values": [{"measurement": "IC50", "setting": "[1]", "result": 47300, "unit": "nM"}, {"measurement": "selectivity ratio", "setting": "[2]", "result": 446}, {"measurement": "IC50", "setting": "Plasmodium falciparum [3]", "result": 1780, "unit": "nM"}, {"measurement": "Ratio IC50", "setting": "Plasmodium falciparum [4]", "result": 16.7}, {"measurement": "IC50", "setting": "Plasmodium falciparum [5]", "result": 110, "unit": "nM"}]}, {"smiles": "Cc1ccc(C(=O)/C=C/c2ccc(C(N)=O)cc2)o1", "values": [{"measurement": "IC50", "setting": "Plasmodium falciparum [5]", "result": 10000, "unit": "nM"}]}, {"smiles": "Cc1ccc(C(=O)/C=C/c2ccc(C(=O)N3CCOCC3)cc2)o1", "values": [{"measurement": "IC50", "setting": "Plasmodium falciparum [5]", "result": "> 30000", "unit": "nM"}]}, {"smiles": "Cc1ccc(C(=O)/C=C/c2ccc(C(=O)NCCCN(C)CCCNc3ccnc4cc(Cl)ccc34)cc2)o1", "values": [{"measurement": "IC50", "setting": "[1]", "result": 5300, "unit": "nM"}, {"measurement": "selectivity ratio", "setting": "[2]", "result": 58}, {"measurement": "IC50", "setting": "Plasmodium falciparum [3]", "result": 220, "unit": "nM"}, {"measurement": "Ratio IC50", "setting": "Plasmodium falciparum [4]", "result": 2.4}, {"measurement": "IC50", "setting": "Plasmodium falciparum [5]", "result": 90, "unit": "nM"}]}, {"smiles": "Cc1ccc(C(=O)/C=C/c2ccc(C(=O)NCCCCNc3ccnc4cc(Cl)ccc34)cc2)o1", "values": [{"measurement": "IC50", "setting": "[1]", "result": 39000, "unit": "nM"}, {"measurement": "selectivity ratio", "setting": "[2]", "result": 819}, {"measurement": "IC50", "setting": "Plasmodium falciparum [3]", "result": 100, "unit": "nM"}, {"measurement": "Ratio IC50", "setting": "Plasmodium falciparum [4]", "result": 2.1}, {"measurement": "IC50", "setting": "Plasmodium falciparum [5]", "result": 50, "unit": "nM"}]}, {"smiles": "CCCCNC(=O)c1ccc(/C=C/C(=O)c2ccc(C)o2)cc1", "values": [{"measurement": "IC50", "setting": "Plasmodium falciparum [5]", "result": 10000, "unit": "nM"}]}, {"smiles": "Cc1ccc(C(=O)/C=C/c2ccc(C(=O)NCCOCCOCCNc3ccnc4cc(Cl)ccc34)cc2)o1", "values": [{"measurement": "IC50", "setting": "[1]", "result": 10200, "unit": "nM"}, {"measurement": "selectivity ratio", "setting": "[2]", "result": 40}, {"measurement": "IC50", "setting": "Plasmodium falciparum [3]", "result": 270, "unit": "nM"}, {"measurement": "Ratio IC50", "setting": "Plasmodium falciparum [4]", "result": 1.1}, {"measurement": "IC50", "setting": "Plasmodium falciparum [5]", "result": 260, "unit": "nM"}]}, {"smiles": "Cc1ccc(C(=O)/C=C/c2ccc(C(=O)NCCCCCCNc3ccnc4cc(Cl)ccc34)cc2)o1", "values": [{"measurement": "Ratio IC50", "setting": "Plasmodium falciparum [6]", "result": 2}, {"measurement": "IC50", "setting": "[1]", "result": 19500, "unit": "nM"}, {"measurement": "selectivity ratio", "setting": "[2]", "result": 435}, {"measurement": "IC50", "setting": "Plasmodium falciparum [3]", "result": 70, "unit": "nM"}, {"measurement": "Ratio IC50", "setting": "Plasmodium falciparum [4]", "result": 1.5}, {"measurement": "IC50", "setting": "Plasmodium falciparum [5]", "result": 50, "unit": "nM"}]}, {"smiles": "Cc1ccc(C(=O)/C=C/c2ccc(C(=O)NC(C)CNc3ccnc4cc(Cl)ccc34)cc2)o1", "note": "(centres undefined)", "values": [{"measurement": "IC50", "setting": "[1]", "result": 10000, "unit": "nM"}, {"measurement": "selectivity ratio", "setting": "[2]", "result": 126}, {"measurement": "IC50", "setting": "Plasmodium falciparum [3]", "result": 110, "unit": "nM"}, {"measurement": "Ratio IC50", "setting": "Plasmodium falciparum [4]", "result": 1.4}, {"measurement": "IC50", "setting": "Plasmodium falciparum [5]", "result": 80, "unit": "nM"}]}]}
